The subject of assay [1] is HT-29. Nature of the assay: Upregulation of p21/Cip1 expression in human HT-29 cells at 10 uM after 48 hrs by immunoblotting method. Type of assay: functional, cell-based. An outline of the steps: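 HT-29 cells exposed 48 h to 10 μM compound. Whole-cell protein lysates probed for cell-cycle modulators by immunoblotting.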
Assay [2] deals with MCF7. Nature of the assay: Antiproliferative activity against human MCF7 cells assessed as cellular DNA content after 96 hrs by CyQUANT NF fluorescence assay. Type of assay: functional, cell-based. To be noted: MCF7, 96 h. The procedure, abridged: (§1)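 Cells seeded at 750 (HT-29), 250 (PC-3) or 900 (T84, MCF7) cells/well, treated next day with concentration series for 72 h (HT-29, PC-3) or 96 h (T84, MCF7). Relative cell number from cellular DNA content by fluorescent DNA-binding dye. Variable-slope fit; efficiency = maximal inhibition (100% − Bottom) vs untreated; IC50 relative to the compound's own maximal efficiency.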

Assay [3] has as its system HT-29. Put plainly: Antiproliferative activity against human HT-29 cells assessed as cellular DNA content after 72 hrs by CyQUANT NF fluorescence assay relative to control. In kind it is functional. The procedure, abridged:
as §1

The test system of assay [4] is HT-29. Nature of the assay: Induction of cell cycle arrest in human HT-29 cells assessed as accumulation at G0/G1 phase at 10 uM by flow cytometry (reference value: 66%). Type of assay: functional.
For assay [5], the target named is T1, Peroxisome proliferator-activated receptor delta (Homo sapiens, UniProt Q03181).
T1 sequence (Q03181 whole entry): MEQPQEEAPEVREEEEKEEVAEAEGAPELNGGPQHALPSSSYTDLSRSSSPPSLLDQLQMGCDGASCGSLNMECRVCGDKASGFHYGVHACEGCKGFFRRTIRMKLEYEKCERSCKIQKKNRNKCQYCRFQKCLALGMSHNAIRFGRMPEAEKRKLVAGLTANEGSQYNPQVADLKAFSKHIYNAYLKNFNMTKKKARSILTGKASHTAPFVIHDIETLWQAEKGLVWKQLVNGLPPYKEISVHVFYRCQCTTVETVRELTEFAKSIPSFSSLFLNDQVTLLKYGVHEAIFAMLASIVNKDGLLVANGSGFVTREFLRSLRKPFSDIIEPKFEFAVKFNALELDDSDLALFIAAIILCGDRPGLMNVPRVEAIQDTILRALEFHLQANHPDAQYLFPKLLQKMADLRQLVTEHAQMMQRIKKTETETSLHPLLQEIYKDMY
Put plainly: Competitive binding affinity to PPARbeta/delta (unknown origin) by TR-FRET assay.

Assay [6] relates to HT-29. Put plainly: Induction of ROS generation in human HT-29 cells at 30 uM by CM-H2DCFDA staining-based fluorescence assay in presence of 3H-1,2-dithiole-3-thione. In kind it is functional, cell-based. The procedure, abridged: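 HT-29 (15 000 cells/well) loaded with 50 μM CM-H2DCFDA in PBS for 30 min at 37 °C, washed, then 60 min in phenol red-free DMEM/F-12. 30 μM compound added alone or with NAC 1 mM, GSH 2.5 mM, D3T 25 μM, α-tocopherol 50 μM or ascorbic acid 500 μM. Fluorescence 485/530 nm read kinetically at 37 °C for 22 h; area under curve; means ± SEM, n = 7.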

Assay [7] deals with HT-29. Put plainly: Antiproliferative activity against human HT-29 cells assessed as cellular DNA content at 20 uM after 48 hrs by CyQUANT NF fluorescence assay in presence of glutathione. In kind it is functional, cell-based. The procedure, abridged:
(§2)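 HT-29 given concentration series of test compound with or without antioxidant (NAC 1 mM, GSH 2.5 mM, D3T 25 μM, α-tocopherol 50 μM, ascorbic acid 500 μM) for 48 h. Relative cell number from DNA-binding fluorescent dye; means ± SD, n = 4.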

Assay [8] relates to HT-29. Nature of the assay: Antiproliferative activity against human HT-29 cells assessed as cellular DNA content at 20 uM after 48 hrs by CyQUANT NF fluorescence assay in presence of ascorbic acid. In kind it is functional, cell-based. The procedure, abridged:
as §2

In assay [9] the test system is HT-29. Nature of the assay: Increase in extracellular acidification rate in human HT-29 cells at 10 uM measured for 20 to 150 mins by time-resolved fluorescence assay. In kind it is functional. An outline of the steps:
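HT-29 seeded 80 000 cells/well, held overnight at 37 °C without CO2. Low-buffering medium (1 mM PBS pH 7.4, 20 mM glucose, salts) with pH-sensitive lifetime probe, unsealed wells. Time-resolved fluorescence at 37 °C for 200 min, lifetime converted to pH. Acidification rate (H+ change/min) taken over 20–150 min; means ± SEM, n = 8.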

The subject of assay [10] is HT-29. Put plainly: Induction of apoptosis in human HT-29 cells assessed as increase in phosphatidylserine externalization at 10 uM after 48 hrs by flow cytometry in presence of TNF-related apoptosis inducing ligand. Type of assay: functional, cell-based. An outline of the steps:
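HT-29 exposed 48 h to 10 μM compound, αFAS (10 ng/mL), TRAIL (30 ng/mL) or combinations. Phosphatidylserine externalization by annexin V flow cytometry. Expected combination effects from Bliss independence; means ± SEM, n = 4.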

The structures appear in SMILES notation. The source made the active and inactive calls. No cut-off for these calls is given here.

Turning to `COc1c(CC=C(C)C)c(O)c(C(=O)O)c(CCc2ccccc2)c1CC=C(C)C`, the result in [1], in assay [7], in assay [8] and in assay [10] was Active. The IC50 in assay [2] was 14 µM. In [3], the Efficacy is recorded as 95%. For the same compound, the Activity in assay [4] was 89%; in assay [9], 2.9 ×10⁻⁹ /min. This compound showed a Ki in assay [5] of 5.2 µM. Moreover, the outcome in assay [6] was inactive.

Source of the values: ChEMBL document CHEMBL3779787, “Amorfrutin C Induces Apoptosis and Inhibits Proliferation in Colon Cancer Cells through Targeting Mitochondria” (J Nat Prod, 2016).
